Values belong to the compound of their own block, whether it stands above or below them. The source made the active and inactive calls. No cut-off for these calls is given here.
Tests used:
[1] = Selectivity index, ratio of IC50 for mouse astrocytes to IC50 for human T98G cells
T98G = experiment: Antiproliferative activity against human T98G cells after 72 hrs by MTT assay; type: functional, cell-based
Outline: (§1)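 MTT assay: cells in RPMI 1640 with 10% heat-inactivated FCS at 37 °C and 5% CO2 were seeded 24 h before treatment. They were exposed 72 h to compound at 0.01–100 μM, with DMSO as solvent.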

[2] = biological target: T1, NAD-dependent protein deacetylase sirtuin-2 (Homo sapiens, UniProt Q8IXJ6); experiment: Inhibition of N-terminal His-tagged recombinant human SIRT-2 expressed in Escherichia coli using Fluor-de-Lys-SIRT1 as substrate after 15 mins by fluorescence assay
T1 sequence (Q8IXJ6 whole entry): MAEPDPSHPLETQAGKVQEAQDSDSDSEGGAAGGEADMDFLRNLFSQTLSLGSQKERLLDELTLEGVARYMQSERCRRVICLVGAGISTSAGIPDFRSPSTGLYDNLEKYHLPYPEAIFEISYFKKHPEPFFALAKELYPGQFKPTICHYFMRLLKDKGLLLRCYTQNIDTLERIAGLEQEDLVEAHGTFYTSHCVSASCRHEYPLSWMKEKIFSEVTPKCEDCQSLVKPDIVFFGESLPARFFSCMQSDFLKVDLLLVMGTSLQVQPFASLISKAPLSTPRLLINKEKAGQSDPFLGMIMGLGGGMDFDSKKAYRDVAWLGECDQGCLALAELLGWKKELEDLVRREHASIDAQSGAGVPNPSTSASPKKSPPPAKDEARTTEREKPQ

[3] = Antiproliferative activity against human U373 cells after 72 hrs by MTT assay; type: functional, cell-based, U-373MG ATCC; conditions: U373 MG; outline: as §1
[4] = Selectivity index, ratio of IC50 for mouse astrocytes to IC50 for human Hs683 cells
Hs 683 [5] = experiment: Antiproliferative activity against human Hs683 cells after 72 hrs by MTT assay; type: functional, cell-based; conditions: Hs 683, 72 h; outline: as §1
[6] = biological target: T2, NAD-dependent protein deacetylase sirtuin-1 (Homo sapiens, UniProt Q96EB6); experiment: Inhibition of N-terminal His-tagged recombinant human SIRT-1 expressed in Escherichia coli using Fluor-de-Lys-SIRT1 as substrate after 15 mins by fluorescence assay
T2 sequence (Q96EB6 whole entry): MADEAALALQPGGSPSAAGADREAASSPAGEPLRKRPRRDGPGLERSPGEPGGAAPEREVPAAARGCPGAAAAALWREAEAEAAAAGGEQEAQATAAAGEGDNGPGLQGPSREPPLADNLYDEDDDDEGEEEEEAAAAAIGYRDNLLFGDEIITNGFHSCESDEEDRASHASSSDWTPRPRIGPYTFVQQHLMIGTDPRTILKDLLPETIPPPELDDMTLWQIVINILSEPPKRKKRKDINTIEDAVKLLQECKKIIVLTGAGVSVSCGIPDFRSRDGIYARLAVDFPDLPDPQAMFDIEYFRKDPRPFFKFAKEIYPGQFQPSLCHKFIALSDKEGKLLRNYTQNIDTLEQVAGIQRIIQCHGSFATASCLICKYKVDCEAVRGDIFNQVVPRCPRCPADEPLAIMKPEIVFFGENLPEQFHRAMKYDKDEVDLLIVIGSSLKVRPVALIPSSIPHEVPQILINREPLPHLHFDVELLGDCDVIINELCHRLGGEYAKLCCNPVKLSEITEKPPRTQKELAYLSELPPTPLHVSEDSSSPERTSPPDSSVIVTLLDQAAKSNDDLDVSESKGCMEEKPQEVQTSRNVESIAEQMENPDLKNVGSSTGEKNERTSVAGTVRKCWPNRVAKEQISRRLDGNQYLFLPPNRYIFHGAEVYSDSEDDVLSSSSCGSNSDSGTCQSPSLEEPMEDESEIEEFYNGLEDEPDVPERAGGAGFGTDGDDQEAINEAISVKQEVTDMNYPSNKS

[7] = Selectivity index, ratio of IC50 for mouse astrocytes to IC50 for human U373 cells
Hs 683 [8] = experiment: Cell cycle arrest in human Hs683 cells assessed as accumulation at G2/M phase at IC50 after 24 to 48 hrs by propidium iodide staining-based flow cytometry; type: functional
Outline: (§2)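 Cells were exposed to compound at the IC50 for each line from the 72 h MTT assay, or to a reference HDAC inhibitor at 2 μM. Cell cycle distribution was analyzed after 24 and 48 h. Results are mean ± SD of three independent experiments, with p values against control cells.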

Hs 683 [9] = experiment: Cell cycle arrest in human Hs683 cells assessed as accumulation at sub-G1 phase at IC50 for MTT assay after 24 to 48 hrs by propidium iodide staining-based flow cytometry; type: functional; outline: as §2
Hs 683 [10] = experiment: Cell cycle arrest in human Hs683 cells assessed as accumulation at G1 phase at IC50 after 24 to 48 hrs by propidium iodide staining-based flow cytometry; type: functional; outline: as §2
U-373MG ATCC [11] = experiment: Cell cycle arrest in human U373 cells assessed as accumulation at G2/M phase at IC50 after 24 to 48 hrs by propidium iodide staining-based flow cytometry; type: functional; outline: as §2
U-373MG ATCC [12] = experiment: Cell cycle arrest in human U373 cells assessed as accumulation at sub-G1 phase at IC50 for MTT assay after 24 to 48 hrs by propidium iodide staining-based flow cytometry; type: functional; outline: as §2
[13] = biological target: NAD-dependent protein deacetylase sirtuin-3, mitochondrial (Homo sapiens, UniProt Q9NTG7); experiment: Inhibition of N-terminal His-tagged recombinant human SIRT-3 expressed in Escherichia coli using Fluor-de-Lys-SIRT1 as substrate after 15 mins by fluorescence assay
Sequence of NAD-dependent protein deacetylase sirtuin-3, mitochondrial (Q9NTG7 whole entry): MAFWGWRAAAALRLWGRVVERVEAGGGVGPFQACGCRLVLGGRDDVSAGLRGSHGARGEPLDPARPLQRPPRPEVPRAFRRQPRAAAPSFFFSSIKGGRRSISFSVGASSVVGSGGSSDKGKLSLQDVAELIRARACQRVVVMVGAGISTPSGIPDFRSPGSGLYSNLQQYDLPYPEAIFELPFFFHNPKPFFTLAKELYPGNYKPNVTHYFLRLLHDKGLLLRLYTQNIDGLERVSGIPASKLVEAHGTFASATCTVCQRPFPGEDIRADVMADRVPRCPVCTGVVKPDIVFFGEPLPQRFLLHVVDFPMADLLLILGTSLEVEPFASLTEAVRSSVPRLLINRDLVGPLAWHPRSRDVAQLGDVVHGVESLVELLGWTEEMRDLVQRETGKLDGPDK

IC50 [2]: 18.5 µM | IC50 [6]: 32.1 µM
SMILES: CC(C)(C)OC(=O)Nc1ccc2c(c1)C(NC(=O)Nc1cccc(Cl)c1)CC(C)(C)O2 (centres undefined)
Ratio IC50 [1]: >12 | IC50 (T98G): 20 µM | IC50 [3]: 18 µM | Ratio IC50 [4]: >12 | IC50 (Hs 683 [5]): 12 µM | Ratio IC50 [7]: >12

SMILES: CC(C)(C)OC(=O)Nc1ccc2c(c1)C(NC(=O)Nc1ccccc1[N+](=O)[O-])CC(C)(C)O2 (racemic)
Ratio IC50 [1]: >10 | IC50 (T98G): 22 µM | IC50 [3]: 12 µM | Ratio IC50 [4]: >10 | IC50 (Hs 683 [5]): 13 µM | Ratio IC50 [7]: >10

IC50 [2]: 110 µM | IC50 [6]: 121 µM
SMILES: CC(C)(C)OC(=O)Nc1ccc2c(c1)C(NC(=O)Nc1ccc(C#N)cc1)CC(C)(C)O2 (centres undefined)
Ratio IC50 [1]: >10 | IC50 (T98G): 26 µM | IC50 [3]: 10 µM | Ratio IC50 [4]: >10 | IC50 (Hs 683 [5]): 18 µM | Ratio IC50 [7]: >10

SMILES: CC(NC(=O)c1ccccc1/N=C/c1c(O)ccc2ccccc12)c1ccccc1 (centres undefined) [SIRTINOL]
Activity (Hs 683 [8]): Active | Activity (Hs 683 [9]): inactive | IC50 [3]: 39.3 µM | IC50 (Hs 683 [5]): 33.9 µM | Activity (Hs 683 [10]): Active | Activity (U-373MG ATCC [11]): Active | Activity (U-373MG ATCC [12]): inactive

SMILES: CC(C)(C)OC(=O)Nc1ccc2c(c1)C(NC(=O)Nc1ccccc1Cl)CC(C)(C)O2 (racemic)
IC50 (T98G): 88 µM | IC50 [3]: 59 µM | IC50 (Hs 683 [5]): 34 µM

IC50 [2]: > 200 µM | IC50 [6]: > 200 µM
SMILES: CC1(C)CC(NC(=S)Nc2ccc([N+](=O)[O-])cc2)c2cc(Cl)ccc2O1 (centres undefined)

SMILES: CC(C)(C)OC(=O)Nc1ccc2c(c1)C(NC(=O)Nc1cccc(N)c1)CC(C)(C)O2 (racemic)
IC50 (T98G): > 100 µM | IC50 [3]: 97 µM | IC50 (Hs 683 [5]): 91 µM

SMILES: CC(C)(C)OC(=O)Nc1ccc2c(c1)C(NC(=O)Nc1ccc(C(F)(F)F)cc1)CC(C)(C)O2 (racemic)
Ratio IC50 [1]: >10 | IC50 (T98G): 15 µM | IC50 [3]: 10 µM | Ratio IC50 [4]: >10 | IC50 (Hs 683 [5]): 11 µM | Ratio IC50 [7]: >10

SMILES: COc1ccc(NC(=O)NC2CC(C)(C)Oc3ccc(NC(=O)OC(C)(C)C)cc32)cc1 (racemic)
IC50 (T98G): 49 µM | IC50 [3]: 33 µM | IC50 (Hs 683 [5]): 62 µM

SMILES: COc1cccc(NC(=O)NC2CC(C)(C)Oc3ccc(NC(=O)OC(C)(C)C)cc32)c1 (racemic)
IC50 (T98G): > 100 µM | IC50 [3]: 30 µM | IC50 (Hs 683 [5]): 37 µM

SMILES: CC1(C)CC(NC(=O)Nc2cccc(C#N)c2)c2cc(N)ccc2O1 (racemic)
IC50 (T98G): > 100 µM | IC50 [3]: > 100 µM | IC50 (Hs 683 [5]): > 100 µM

SMILES: CC1(C)CC(NC(=O)Nc2cccc(C#N)c2)c2ccccc2O1 (racemic)
IC50 (T98G): 32 µM | IC50 [3]: 38 µM | IC50 (Hs 683 [5]): 31 µM

SMILES: COc1ccccc1NC(=O)NC1CC(C)(C)Oc2ccc(NC(=O)OC(C)(C)C)cc21 (racemic)
IC50 (T98G): 39 µM | IC50 [3]: 30 µM | IC50 (Hs 683 [5]): 59 µM

SMILES: CC(C)(C)OC(=O)Nc1ccc2c(c1)C(NC(=O)Nc1cccc(F)c1)CC(C)(C)O2 (racemic)
IC50 (T98G): 26 µM | IC50 [3]: 20 µM | IC50 (Hs 683 [5]): 19 µM

SMILES: CC(C)(C)OC(=O)Nc1ccc2c(c1)C(NC(=O)Nc1cccc(Br)c1)CC(C)(C)O2 (racemic)
IC50 (T98G): 26 µM | IC50 [3]: 22 µM | IC50 (Hs 683 [5]): 18 µM

SMILES: CC(C)(C)OC(=O)Nc1ccc2c(c1)C(NC(=O)Nc1ccc([N+](=O)[O-])cc1)CC(C)(C)O2 (racemic)
IC50 (T98G): 26 µM | IC50 [3]: 24 µM | IC50 (Hs 683 [5]): 20 µM

IC50 [2]: 51.1 µM | IC50 [6]: 109 µM
SMILES: CCOC(=O)Nc1ccc2c(c1)C(NC(=O)Nc1cccc(C#N)c1)CC(C)(C)O2 (centres undefined)

IC50 [2]: 99.8 µM | IC50 [6]: > 200 µM
SMILES: CC(C)(C)OC(=O)Nc1ccc2c(c1)C(NC(=O)Nc1cccc([N+](=O)[O-])c1)CC(C)(C)O2 (racemic)
Ratio IC50 [1]: <5 | IC50 (T98G): 7 µM | IC50 [3]: 1 µM | Ratio IC50 [4]: <5 | IC50 (Hs 683 [5]): 16 µM | Ratio IC50 [7]: <5

SMILES: CC(C)(C)OC(=O)Nc1ccc2c(c1)C(NC(=O)Nc1cccc(CN)c1)CC(C)(C)O2 (racemic)
IC50 (T98G): > 100 µM | IC50 [3]: > 100 µM | IC50 (Hs 683 [5]): 95 µM

SMILES: CC(C)(C)OC(=O)Nc1ccc2c(c1)C(NC(=O)Nc1ccc(Cl)cc1)CC(C)(C)O2 (centres undefined)
IC50 (T98G): 26 µM | IC50 [3]: 22 µM | IC50 (Hs 683 [5]): 26 µM

IC50 [13]: > 200 µM | IC50 [2]: 13 µM
SMILES: Cc1ccc(C(=O)Nc2ccc(S(=O)(=O)O)c3cc(S(=O)(=O)O)cc(S(=O)(=O)O)c23)cc1NC(=O)c1cccc(NC(=O)Nc2cccc(C(=O)Nc3cc(C(=O)Nc4ccc(S(=O)(=O)O)c5cc(S(=O)(=O)O)cc(S(=O)(=O)O)c45)ccc3C)c2)c1 [SURAMIN]

SMILES: CC(C)(C)OC(=O)Nc1ccc2c(c1)C(NC(=O)Nc1ccccc1C(F)(F)F)CC(C)(C)O2 (racemic)
IC50 [3]: > 100 µM

SMILES: NC(=O)C1CCCc2c1[nH]c1ccc(Cl)cc21 (centres undefined)
Activity (Hs 683 [9]): inactive | IC50 [3]: 157 µM | IC50 (Hs 683 [5]): 116 µM | Activity (Hs 683 [10]): Active | Activity (U-373MG ATCC [12]): inactive

SMILES: CC(C)(C)OC(=O)Nc1ccc2c(c1)C(NC(=O)Nc1ccccc1C#N)CC(C)(C)O2 (racemic)
IC50 (T98G): 67 µM | IC50 [3]: 45 µM | IC50 (Hs 683 [5]): 54 µM

IC50 [2]: 49.4 µM | IC50 [6]: 110 µM
SMILES: COC(=O)Nc1ccc2c(c1)C(NC(=O)Nc1cccc(C#N)c1)CC(C)(C)O2 (centres undefined)

SMILES: CC(C)(C)OC(=O)Nc1ccc2c(c1)C(NC(=O)Nc1cccc(C(F)(F)F)c1)CC(C)(C)O2 (racemic)
Ratio IC50 [1]: <2 | IC50 (T98G): 21 µM | IC50 [3]: 9 µM | Ratio IC50 [4]: <2 | IC50 (Hs 683 [5]): 9 µM | Ratio IC50 [7]: <2

SMILES: CC1(C)CC(NC(=O)Nc2cccc(C#N)c2)c2cc(NC=O)ccc2O1 (racemic)
IC50 (T98G): > 100 µM | IC50 [3]: > 100 µM | IC50 (Hs 683 [5]): > 100 µM

IC50 [2]: 22.7 µM | IC50 [6]: 54.8 µM
SMILES: CC(C)OC(=O)Nc1ccc2c(c1)C(NC(=O)Nc1cccc(C#N)c1)CC(C)(C)O2 (centres undefined)

IC50 [6]: 98.1 µM
SMILES: N#C/C(=C\c1ccc(-c2cc(Cl)ccc2Cl)o1)C(=O)Nc1cccc2ncccc12
Activity (Hs 683 [8]): Active | Activity (Hs 683 [9]): Active | IC50 [3]: 47.6 µM | IC50 (Hs 683 [5]): 80.2 µM | Activity (U-373MG ATCC [11]): Active | Activity (U-373MG ATCC [12]): Active
